This is an account of results in ChEMBL document CHEMBL1157537 (J Med Chem, 2008).

Assay [1] concerns the target T1, Progesterone receptor (Homo sapiens) (UniProt P06401).
T1 sequence (whole entry): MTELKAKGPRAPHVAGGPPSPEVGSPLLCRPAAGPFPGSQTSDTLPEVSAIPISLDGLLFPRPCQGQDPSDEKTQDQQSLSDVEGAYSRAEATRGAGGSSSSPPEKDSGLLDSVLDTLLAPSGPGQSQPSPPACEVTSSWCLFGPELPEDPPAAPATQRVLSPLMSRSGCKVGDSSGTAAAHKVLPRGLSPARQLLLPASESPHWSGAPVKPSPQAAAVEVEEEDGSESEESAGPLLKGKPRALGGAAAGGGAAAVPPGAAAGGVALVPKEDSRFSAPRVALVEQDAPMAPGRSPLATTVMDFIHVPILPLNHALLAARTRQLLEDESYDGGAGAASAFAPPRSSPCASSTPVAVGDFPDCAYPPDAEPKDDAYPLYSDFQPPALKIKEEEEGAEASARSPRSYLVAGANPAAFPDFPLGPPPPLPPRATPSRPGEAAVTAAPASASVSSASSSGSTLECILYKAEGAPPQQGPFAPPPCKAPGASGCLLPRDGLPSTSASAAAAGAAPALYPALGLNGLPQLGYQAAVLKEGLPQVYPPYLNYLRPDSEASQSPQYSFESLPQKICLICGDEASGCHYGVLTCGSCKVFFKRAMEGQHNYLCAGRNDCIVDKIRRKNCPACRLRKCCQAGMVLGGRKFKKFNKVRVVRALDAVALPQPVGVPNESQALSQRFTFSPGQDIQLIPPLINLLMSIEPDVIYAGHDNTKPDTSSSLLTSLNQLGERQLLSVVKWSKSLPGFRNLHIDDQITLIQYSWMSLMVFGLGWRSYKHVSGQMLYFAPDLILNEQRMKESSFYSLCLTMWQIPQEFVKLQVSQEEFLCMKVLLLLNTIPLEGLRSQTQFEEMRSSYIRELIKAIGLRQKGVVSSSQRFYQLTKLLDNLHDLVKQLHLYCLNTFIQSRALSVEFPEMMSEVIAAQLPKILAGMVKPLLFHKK
Description: Agonist activity at human progesterone receptor relative to progesterone. In kind it is functional.

Assay [2] has as its target T2, Progesterone receptor (Homo sapiens, UniProt P06401).
T2 sequence (P06401 whole entry): T1 sequence (whole entry)
Description: Agonist activity at human progesterone receptor in human T47D cells assessed as alkaline phosphatase activity. In kind it is functional, cell-based.

The target of assay [3] is T1, Progesterone receptor (Homo sapiens). The assay is described as follows: Agonist activity at human progesterone receptor in human T47D cells assessed as alkaline phosphatase activity relative to progesterone. The assay is classed as functional, cell-based.
Assay [4] concerns the target T2, Progesterone receptor. Description: Binding affinity at human progesterone receptor.
In assay [5] the target is T2, Progesterone receptor. The assay is described as follows: Agonist activity at human progesterone receptor. The assay is classed as functional.
Assay [6] is filed under the species Rattus norvegicus. Description: Progestational activity in estrone-treated ovariectomized rat assessed as effect on uterine epithelial cell height. In kind it is functional, organism-based. The procedure, abridged:
(§1)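 Ovariectomized rats were treated with estrone, alone or combined with test progestin, and compared with vehicle and estrone-only groups. Endpoints were uterine epithelial cell height, vaginal epithelial thickness and mammary alveolar bud proliferation.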

The species entered for assay [7] is Rattus norvegicus. Description: Progestational activity in estrone-treated ovariectomized rat assessed as effect on vaginal epithelial thickness. The assay is classed as functional, organism-based. The procedure, abridged:
as §1

For assay [8], the species on record is Rattus norvegicus. The assay is described as follows: Progestational activity in estrone-treated ovariectomized rat assessed as reduction of breast alveolar bud proliferation. In kind it is functional, organism-based. The procedure, abridged: as §1
The species named for assay [9] is Rattus norvegicus. The assay is described as follows: Progestational activity in estrone-treated ovariectomized rat assessed as inhibition of medroxyprogesterone acetate-induced effect on uterine epithelial cell height. In kind it is functional, organism-based. An outline of the steps: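 Antagonist mode of the estrone-treated ovariectomized rat multi-endpoint model: compound was combined with MPA plus estrone, with vehicle and estrone-only groups. Endpoints were uterine epithelial cell height, vaginal epithelial thickness and mammary alveolar bud proliferation.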

The next assay has as its target T3, Androgen receptor (Homo sapiens, UniProt P10275).
T3 sequence (P10275 whole entry): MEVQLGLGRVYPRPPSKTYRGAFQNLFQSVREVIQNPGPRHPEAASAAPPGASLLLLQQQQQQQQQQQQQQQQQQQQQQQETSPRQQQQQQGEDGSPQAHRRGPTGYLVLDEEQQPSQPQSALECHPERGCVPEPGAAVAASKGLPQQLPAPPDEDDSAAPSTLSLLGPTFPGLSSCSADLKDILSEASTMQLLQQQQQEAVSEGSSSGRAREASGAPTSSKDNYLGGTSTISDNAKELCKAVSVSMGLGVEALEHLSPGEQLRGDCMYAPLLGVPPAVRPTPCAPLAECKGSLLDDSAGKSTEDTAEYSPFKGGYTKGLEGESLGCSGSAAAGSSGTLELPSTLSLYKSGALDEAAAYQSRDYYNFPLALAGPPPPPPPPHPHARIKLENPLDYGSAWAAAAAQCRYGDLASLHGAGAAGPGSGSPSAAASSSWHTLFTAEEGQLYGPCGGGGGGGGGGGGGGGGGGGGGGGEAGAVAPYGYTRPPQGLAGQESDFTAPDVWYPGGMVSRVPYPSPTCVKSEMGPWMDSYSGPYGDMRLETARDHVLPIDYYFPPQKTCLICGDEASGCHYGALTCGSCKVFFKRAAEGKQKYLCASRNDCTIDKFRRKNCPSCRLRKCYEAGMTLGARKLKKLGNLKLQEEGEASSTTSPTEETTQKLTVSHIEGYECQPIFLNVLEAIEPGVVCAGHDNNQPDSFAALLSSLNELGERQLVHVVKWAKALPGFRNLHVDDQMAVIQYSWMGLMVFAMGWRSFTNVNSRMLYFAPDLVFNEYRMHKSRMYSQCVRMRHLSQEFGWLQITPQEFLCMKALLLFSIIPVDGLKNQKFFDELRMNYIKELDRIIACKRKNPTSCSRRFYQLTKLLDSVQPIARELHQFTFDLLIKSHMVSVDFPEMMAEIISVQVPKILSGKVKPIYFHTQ
Description: Agonist activity at human androgen receptor. The assay is classed as functional.

For another assay, the target named is T4, Glucocorticoid receptor (Homo sapiens, UniProt P04150).
T4 sequence (P04150 whole entry): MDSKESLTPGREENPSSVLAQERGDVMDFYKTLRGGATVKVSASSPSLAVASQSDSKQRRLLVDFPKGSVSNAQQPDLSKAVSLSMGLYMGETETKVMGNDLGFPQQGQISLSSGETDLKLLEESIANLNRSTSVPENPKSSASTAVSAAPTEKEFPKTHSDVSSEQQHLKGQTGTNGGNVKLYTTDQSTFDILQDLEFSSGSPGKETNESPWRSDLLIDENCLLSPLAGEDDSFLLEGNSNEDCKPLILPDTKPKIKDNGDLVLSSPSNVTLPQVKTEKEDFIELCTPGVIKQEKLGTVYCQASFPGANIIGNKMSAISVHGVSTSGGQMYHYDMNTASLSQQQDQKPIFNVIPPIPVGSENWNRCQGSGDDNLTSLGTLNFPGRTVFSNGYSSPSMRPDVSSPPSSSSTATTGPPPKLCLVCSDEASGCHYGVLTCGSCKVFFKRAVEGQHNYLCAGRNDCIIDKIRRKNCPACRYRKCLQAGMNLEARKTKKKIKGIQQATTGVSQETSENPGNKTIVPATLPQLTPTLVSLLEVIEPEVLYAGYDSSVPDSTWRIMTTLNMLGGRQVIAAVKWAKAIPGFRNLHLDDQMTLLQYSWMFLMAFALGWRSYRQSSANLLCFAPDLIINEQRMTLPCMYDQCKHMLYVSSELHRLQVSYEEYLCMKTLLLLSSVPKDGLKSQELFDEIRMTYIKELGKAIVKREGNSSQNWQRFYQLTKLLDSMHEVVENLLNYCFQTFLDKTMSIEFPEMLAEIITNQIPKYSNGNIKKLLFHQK
The assay is described as follows: Antagonist activity at human glucocorticoid receptor. In kind it is functional.

Assay [10] has as its target T5, Mineralocorticoid receptor (Homo sapiens, UniProt P08235).
T5 sequence (P08235 whole entry): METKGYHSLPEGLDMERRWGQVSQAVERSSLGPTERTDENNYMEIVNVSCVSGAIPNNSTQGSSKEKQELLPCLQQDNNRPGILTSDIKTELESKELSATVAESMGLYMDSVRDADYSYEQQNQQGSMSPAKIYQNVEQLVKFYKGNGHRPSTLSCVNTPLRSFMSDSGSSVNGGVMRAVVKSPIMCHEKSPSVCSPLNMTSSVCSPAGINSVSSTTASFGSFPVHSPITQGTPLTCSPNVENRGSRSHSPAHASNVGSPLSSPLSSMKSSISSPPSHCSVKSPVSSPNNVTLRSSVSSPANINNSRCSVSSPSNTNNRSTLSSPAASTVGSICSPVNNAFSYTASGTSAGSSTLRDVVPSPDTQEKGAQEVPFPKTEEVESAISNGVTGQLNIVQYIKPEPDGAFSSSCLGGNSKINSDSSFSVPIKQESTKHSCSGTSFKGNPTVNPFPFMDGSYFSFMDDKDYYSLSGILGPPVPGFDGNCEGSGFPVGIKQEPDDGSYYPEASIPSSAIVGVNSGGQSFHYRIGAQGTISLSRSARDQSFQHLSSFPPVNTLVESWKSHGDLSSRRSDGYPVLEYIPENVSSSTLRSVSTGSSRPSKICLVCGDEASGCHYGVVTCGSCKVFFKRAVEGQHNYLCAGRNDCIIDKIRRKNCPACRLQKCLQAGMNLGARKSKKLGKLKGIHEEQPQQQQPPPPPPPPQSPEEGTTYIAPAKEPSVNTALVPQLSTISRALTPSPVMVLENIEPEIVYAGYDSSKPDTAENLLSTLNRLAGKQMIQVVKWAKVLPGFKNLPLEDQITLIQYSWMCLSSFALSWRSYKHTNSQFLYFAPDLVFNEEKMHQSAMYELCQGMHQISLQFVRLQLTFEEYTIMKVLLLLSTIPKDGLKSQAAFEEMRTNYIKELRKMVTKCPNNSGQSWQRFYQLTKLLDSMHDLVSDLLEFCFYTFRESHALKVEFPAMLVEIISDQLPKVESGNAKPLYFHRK
Description: Antagonist activity at human mineralocorticoid receptor. The assay is classed as functional.

Active and inactive are the calls of the source. The rule behind the calls is not given here.

For orientation: EC50 means the concentration at which the effect is half-maximal. By Ki is commonly meant the dissociation constant of the complex between target and ligand, obtained from inhibition or displacement. High values mean a looser hold on the target, low ones a stronger hold on the target. As to `CC1=CC(C)(C)Nc2ccc3c(c21)[C@H]([C@H]1CCC[C@@]2(C)O[C@@H]12)Oc1c(F)cc(F)cc1-3`, the results for the Efficacy in [1] and in [3] were 177% and 59%, respectively. The half-maximal effective concentration (EC50) stood at 2.8 nM at Progesterone receptor [2] and 0.4 nM at Progesterone receptor [5]. Moreover, the inhibition constant (Ki) at Progesterone receptor [4] is 1.2 nM.
Turning to `CC(=O)O[C@]1(C(C)=O)CC[C@H]2[C@@H]3C[C@H](C)C4=CC(=O)CC[C@]4(C)[C@H]3CC[C@@]21C`, the Efficacy in assay [1] and in assay [3] was 98% throughout. Moreover, the result in the assay listed under Rattus norvegicus [6], in the assay listed under Rattus norvegicus [7] and in the assay listed under Rattus norvegicus [8] was Active.
Turning to `C[C@@H]1C[C@@H]2C(=C3CCC(=O)C=C31)[C@@H](c1ccc(N(C)C)cc1)C[C@@]1(C)[C@H]2CC[C@@]12CCCO2`, the outcome in the assay listed under Rattus norvegicus [9] was Active.
Turning to `CC1=CC(C)(C)Nc2ccc3c(c21)[C@H]([C@H]1CCCC(C)=C1C)Oc1c(F)cc(F)cc1-3` (racemic), the values for the Efficacy in assay [1] and in assay [3] were 97% and 66%, respectively. Further, the EC50 stood at 96 nM at Progesterone receptor [2] and 10.7 nM at Progesterone receptor [5].
On to `CC1=CC(C)(C)Nc2ccc3c(c21)[C@H]([C@@H]1C=CCCC1)Oc1c(F)cc(F)cc1-3` (racemic), for which the Efficacy in assay [1] stood at 171%; in assay [3], 66%. The EC50 came to 27 nM on Progesterone receptor [2] and 3.4 nM on Progesterone receptor [5]. In addition, the inhibition constant (Ki) on Progesterone receptor [4] amounted to 4.8 nM.
With `CC1=C[C@@H]([C@@H]2Oc3c(F)cc(F)cc3-c3ccc4c(c32)C(C)=CC(C)(C)N4)CCC1` (racemic), the Efficacy in [1] was determined as 162%.
With `CC1=C[C@H]([C@@H]2Oc3c(F)cc(F)cc3-c3ccc4c(c32)C(C)=CC(C)(C)N4)CCC1` (racemic), the Efficacy in assay [1] came to 100%; in assay [3], 63%.
`CC1=C[C@@H]([C@@H]2Oc3c(F)cc(F)cc3-c3ccc4c(c32)C(C)=CC(C)(C)N4)CCC1` (stereo in doubt; (+)-5d) gave an Efficacy in assay [1] of 11%.
For orientation: IC50 means the concentration that inhibits the measured activity by half. The low end stands for higher potency, the high end for lower potency. The compound `CC1=C[C@@H]([C@@H]2Oc3c(F)cc(F)cc3-c3ccc4c(c32)C(C)=CC(C)(C)N4)CCC1` (stereo in doubt; (-)-5c) gave a half-maximal effective concentration (EC50) on Androgen receptor of 1800 nM. For the same compound, the IC50 was 34 nM on Glucocorticoid receptor and 1350 nM in assay [10].
